Experiments:
NCI-H520 [1] = assay: In vitro cell growth inhibition of H520 cell line determined using Non-Radioactive Cell Proliferation Assay at a dose of 100 uM; format: functional, Homo sapiens
Outline: (§1)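 Tetrazolium-type colorimetric proliferation assay (CellTiter 96 AQueous, non-radioactive); cells treated at 10, 50 and 100 µM; read as percent cell survival. All points in quadruplicate. Vehicle control DMSO (0.20%); m-AMSA (20, 40 µM) as reference control.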

NCI-H520 [2] = assay: In vitro cell growth inhibition of H520 cell line determined using non-radioactive cell proliferation assay at a dose of 10 uM; format: functional, Homo sapiens; outline: as §1
NCI-H520 [3] = assay: In vitro cell growth inhibition of H520 cell line determined using non-radioactive cell proliferation assay at a dose of 50 uM; format: functional, Homo sapiens; outline: as §1
PC-3 [4] = assay: In vitro cell growth inhibition of PC3 cell line determined using non-radioactive cell proliferation assay at a dose of 100 uM; format: functional, Homo sapiens; outline: as §1
PC-3 [5] = assay: In vitro cell growth inhibition of PC3 cell line determined using non-radioactive cell proliferation assay at a dose of 10 uM; format: functional, Homo sapiens; outline: as §1
PC-3 [6] = assay: In vitro cell growth inhibition of PC3 cell line determined using Non-Radioactive Cell Proliferation Assay at a dose of 50 uM; format: functional, Homo sapiens; outline: as §1
[7] = Inhibition of topo II-mediated DNA relaxation measured by topo II-mediated DNA relaxation assay; ++ indicates drug interaction with topo II; format: functional
Outline: (§2)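 Relaxation of supercoiled plasmid pUC18 DNA (E. coli) by topo II (2.0 units per reaction) in Tris-Cl pH 8.0 buffer with KCl, MgCl2, ATP, DTT and BSA; 1 µL of 1 mM drug in 10% DMSO per 10 µL reaction, enzyme added last; 37 °C for 30-45 min. Stopped with sarkosyl buffer, chloroform/isoamyl alcohol extraction, 1% agarose gel, ethidium stain. Densitometric qualitative scoring; gels in triplicate.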

PC-3 [8] = assay: In vitro cell growth inhibition of PC3 cell line determined using Non-Radioactive Cell Proliferation Assay at a dose of 10 uM; format: functional, Homo sapiens; outline: as §1
[9] = Inhibition of topo II-mediated DNA relaxation measured by topo II-mediated DNA relaxation assay; - indicates drug does not interaction with topo II; format: functional; outline: as §2
NCI-H520 [10] = assay: In vitro cell growth inhibition of H520 cell line determined using non-radioactive cell proliferation assay at a dose of 100 uM; format: functional, Homo sapiens; outline: as §1
PC-3 [11] = assay: In vitro cell growth inhibition of PC3 cell line determined using non-radioactive cell proliferation assay at a dose of 50 uM; format: functional, Homo sapiens; outline: as §1
[12] = Inhibition of topo II-mediated DNA relaxation measured by topo II-mediated DNA relaxation assay; +++ indicates drug interaction with topo II; format: functional; outline: as §2
[13] = Inhibition of topo II-mediated DNA relaxation measured by topo II-mediated DNA relaxation assay; ++++ indicates drug interaction with topo II; format: functional; outline: as §2

Compound	Cell survival (NCI-H520 [1]) [%]	Cell survival (NCI-H520 [2]) [%]	Cell survival (NCI-H520 [3]) [%]	Cell survival (PC-3 [4]) [%]	Cell survival (PC-3 [5]) [%]	Cell survival (PC-3 [6]) [%]	DNA relaxation [7]	Cell survival (PC-3 [8]) [%]	DNA relaxation [9]	Cell survival (NCI-H520 [10]) [%]	Cell survival (PC-3 [11]) [%]	DNA relaxation [12]	DNA relaxation [13]
COC(=O)[C@@H](CCCCN)NC(=O)[C@@H]1Cc2c([nH]c3ccccc23)[C@@H](c2cc(OC)c(O)c(OC)c2)N1	87.7	78.3	76.9	>100	>100	>100	drug interaction with topo II						
COC(=O)[C@H](CCCCN)NC(=O)[C@@H]1Cc2c([nH]c3ccccc23)[C@@H](c2cc(OC)c(O)c(OC)c2)N1	>100	99.3	>100	90.6	95.2	91.2							
COc1cc([C@@H]2c3[nH]c4ccccc4c3C[C@H]3C(=O)N[C@H](C)C(=O)N23)cc(OC)c1O	91.5	93.8	99.7	95.3	82.6	99.5							
COC(=O)[C@H](NC(=O)[C@@H]1Cc2c([nH]c3ccccc23)[C@@H](c2cc(OC)c(O)c(OC)c2)N1)C(C)C	98.3	90	>100	>100	>100	>100							
COC(=O)[C@@H](Cc1ccc(O)cc1)NC(=O)[C@@H]1Cc2c([nH]c3ccccc23)[C@@H](c2cc(OC)c(O)c(OC)c2)N1	83.2	>100	79	89.8	88.5	>100							
COC(=O)[C@H](Cc1ccccc1)NC(=O)[C@@H]1Cc2c([nH]c3ccccc23)[C@@H](c2cc(OC)c(O)c(OC)c2)N1	14.8	59.4	97.4	18		90.6		97.8					
COC(=O)[C@@H]1CCCN1C(=O)[C@@H]1Cc2c([nH]c3ccccc23)[C@@H](c2cc(OC)c(O)c(OC)c2)N1	86.6	80.5	83.4	>100	96.8	98.3			drug does not interact with topo II				
COc1cc([C@@H]2c3[nH]c4ccccc4c3C[C@H]3C(=O)NCC(=O)N23)cc(OC)c1O	51.9	91.6	69.2	86.6	>100	>100							
COC(=O)[C@H]1CCCN1C(=O)[C@@H]1Cc2c([nH]c3ccccc23)[C@@H](c2cc(OC)c(O)c(OC)c2)N1		94.3	86.1	66.3	98					61	99.4		
COC(=O)[C@H](NC(=O)[C@@H]1Cc2c([nH]c3ccccc23)[C@@H](c2cc(OC)c(O)c(OC)c2)N1)c1ccccc1	99.2	>100	>100	>100	>100	>100						drug interaction with topo II	
COC(=O)[C@@H](CCSC)NC(=O)[C@@H]1Cc2c([nH]c3ccccc23)[C@@H](c2cc(OC)c(O)c(OC)c2)N1	89.6	>100	>100	>100	>100	>100							
COC(=O)[C@H](Cc1c[nH]c2ccccc12)NC(=O)[C@@H]1Cc2c([nH]c3ccccc23)[C@@H](c2cc(OC)c(O)c(OC)c2)N1	2.8	67.9	61.1	6.7	95.7	77							
COC(=O)[C@H](CO)NC(=O)[C@@H]1Cc2c([nH]c3ccccc23)[C@@H](c2cc(OC)c(O)c(OC)c2)N1	79.6	87	90	>100	99.7	98.5							
COC(=O)[C@@H](Cc1c[nH]c2ccccc12)NC(=O)[C@@H]1Cc2c([nH]c3ccccc23)[C@@H](c2cc(OC)c(O)c(OC)c2)N1	7.2	>100	35.2	62.4	>100	84.9						drug interaction with topo II	
COC(=O)[C@H](Cc1ccc(O)cc1)NC(=O)[C@@H]1Cc2c([nH]c3ccccc23)[C@@H](c2cc(OC)c(O)c(OC)c2)N1	98.6	>100	>100	94.9	>100	96.4							
COC(=O)[C@@H](NC(=O)[C@@H]1Cc2c([nH]c3ccccc23)[C@@H](c2cc(OC)c(O)c(OC)c2)N1)c1ccccc1	86.8	82.7	89.9	64.5	88.5	>100							drug interaction with topo II
COC(=O)[C@H](CC(C)C)NC(=O)[C@@H]1Cc2c([nH]c3ccccc23)[C@@H](c2cc(OC)c(O)c(OC)c2)N1	83.2	84	89.2	87.6	>100	98.7							
COC(=O)[C@@H](C)NC(=O)[C@@H]1Cc2c([nH]c3ccccc23)[C@@H](c2cc(OC)c(O)c(OC)c2)N1	>100	>100	>100	>100	96.9	>100	drug interaction with topo II						
COC(=O)[C@H](C)NC(=O)[C@@H]1Cc2c([nH]c3ccccc23)[C@@H](c2cc(OC)c(O)c(OC)c2)N1	>100	>100	>100	95.8	>100	96.6							
COC(=O)[C@@H](NC(=O)[C@@H]1Cc2c([nH]c3ccccc23)[C@@H](c2cc(OC)c(O)c(OC)c2)N1)C(C)C	93.6	87.6	85.4	95.3	91.9	93.1							
COC(=O)[C@@H](Cc1ccccc1)NC(=O)[C@@H]1Cc2c([nH]c3ccccc23)[C@@H](c2cc(OC)c(O)c(OC)c2)N1	6.7	77.6	33	63.6	>100	>100							
COC(=O)CNC(=O)[C@@H]1Cc2c([nH]c3ccccc23)[C@@H](c2cc(OC)c(O)c(OC)c2)N1	>100	>100	>100	88.8	99.7	>100							
COC(=O)[C@H](CCSC)NC(=O)[C@@H]1Cc2c([nH]c3ccccc23)[C@@H](c2cc(OC)c(O)c(OC)c2)N1	79.9	99.2	91.2	76.8	96.7	88.2							
COc1cc([C@@H]2c3[nH]c4ccccc4c3C[C@H]3C(=O)N4CCC[C@H]4C(=O)N23)cc(OC)c1O		>100	>100	>100	>100	>100				>100			
COC(=O)[C@@H](CC(C)C)NC(=O)[C@@H]1Cc2c([nH]c3ccccc23)[C@@H](c2cc(OC)c(O)c(OC)c2)N1	80.6	85.2	84.3	99.4	>100	>100	drug interaction with topo II						

— ChEMBL document CHEMBL1134055, “The synthesis of amino-acid functionalized beta-carbolines as topoisomerase II inhibitors” (2001)
